Measurements taken from ChEMBL document CHEMBL1153988 (J Med Chem, 2009).
Active and inactive are the calls of the source.

Key:
[1] = system: Mus musculus; assay: Anticonvulsant activity in CF1 albino mouse assessed as protection against maximal electroshock-induced seizures at 30 mg/kg, ip after 4 hrs; assay type: functional, organism-based; design: dose 30 mg/kg
Outline: (§1)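 Adult male CF no. 1 albino mice (18-25 g). Test compound suspended in 0.5% methylcellulose and given intraperitoneally at 0.01 mL/g body weight. Maximal electroshock challenge at the stated time. Read-out is the number of animals protected over the number tested; neurotoxicity is scored in parallel.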

[2] = system: Mus musculus; assay: Anticonvulsant activity in CF1 albino mouse assessed as protection against maximal electroshock-induced seizures at 100 mg/kg, ip after 4 hrs; assay type: functional, organism-based; design: dose 100 mg/kg; outline: as §1
[3] = system: Mus musculus; assay: Anticonvulsant activity in CF1 albino mouse assessed as protection against maximal electroshock-induced seizures at 300 mg/kg, ip after 4 hrs; assay type: functional, organism-based; design: dose 300 mg/kg; outline: as §1
[4] = system: Mus musculus; assay: Anticonvulsant activity in CF1 albino mouse assessed as protection against scMet-induced seizures at 30 mg/kg, ip after 0.5 hrs; assay type: functional, organism-based; design: dose 30 mg/kg
Outline: (§2)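 Adult male CF no. 1 albino mice (18-25 g) dosed intraperitoneally with compound suspended in 0.5% methylcellulose (0.01 mL/g). Convulsant challenge given subcutaneously as a 0.85% pentylenetetrazol solution in 0.9% saline. Read-out is animals protected over animals tested, with neurotoxicity scored in parallel.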

[5] = system: Mus musculus; assay: Anticonvulsant activity in CF1 albino mouse assessed as protection against scMet-induced seizures at 100 mg/kg, ip after 0.5 hrs; assay type: functional, organism-based; design: dose 100 mg/kg; outline: as §2
[6] = system: Mus musculus; assay: Anticonvulsant activity in CF1 albino mouse assessed as protection against scMet-induced seizures at 300 mg/kg, ip after 0.5 hrs; assay type: functional, organism-based; design: dose 300 mg/kg; outline: as §2
[7] = system: Mus musculus; assay: Anticonvulsant activity in CF1 albino mouse assessed as protection against scMet-induced seizures at 30 mg/kg, ip after 4 hrs; assay type: functional, organism-based; design: dose 30 mg/kg; outline: as §2
[8] = system: Mus musculus; assay: Anticonvulsant activity in CF1 albino mouse assessed as protection against scMet-induced seizures at 100 mg/kg, ip after 4 hrs; assay type: functional, organism-based; design: dose 100 mg/kg; outline: as §2
[9] = system: Mus musculus; assay: Anticonvulsant activity in CF1 albino mouse assessed as protection against scMet-induced seizures at 300 mg/kg, ip after 4 hrs; assay type: functional, organism-based; design: dose 300 mg/kg; outline: as §2
[10] = system: Mus musculus; assay: Neurotoxicity in CF1 albino mouse at 30 mg/kg, ip after 0.5 hrs; assay type: toxicity, organism-based; design: dose 30 mg/kg, route intraperitoneal; details: in vivo
Outline: (§3)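 Male CF no. 1 albino mice (18-25 g) received a single ip dose as a suspension in 0.5% methylcellulose. The read-out was the number of animals showing neurotoxicity (minimal motor impairment) over the number tested.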

[11] = system: Mus musculus; assay: Neurotoxicity in CF1 albino mouse at 100 mg/kg, ip after 0.5 hrs; assay type: toxicity, organism-based; design: dose 100 mg/kg, route intraperitoneal; details: in vivo; outline: as §3
[12] = system: Mus musculus; assay: Neurotoxicity in CF1 albino mouse at 300 mg/kg, ip after 0.5 hrs; assay type: toxicity, organism-based; design: dose 300 mg/kg, route intraperitoneal; details: in vivo; outline: as §3
[13] = system: Mus musculus; assay: Neurotoxicity in CF1 albino mouse at 30 mg/kg, ip after 4 hrs; assay type: toxicity, organism-based; design: dose 30 mg/kg, route intraperitoneal; details: in vivo; outline: as §3
[14] = system: Mus musculus; assay: Neurotoxicity in CF1 albino mouse at 100 mg/kg, ip after 4 hrs; assay type: toxicity, organism-based; design: dose 100 mg/kg, route intraperitoneal; details: in vivo; outline: as §3
[15] = system: Mus musculus; assay: Neurotoxicity in CF1 albino mouse at 300 mg/kg, ip after 4 hrs; assay type: toxicity, organism-based; design: dose 300 mg/kg, route intraperitoneal; details: in vivo; outline: as §3
[16] = system: Rattus norvegicus; assay: Anticonvulsant activity in albino Sprague-Dawley rat assessed as protection against maximal electroshock-induced seizures at 50 mg/kg, po after 4 hrs; assay type: functional, organism-based; design: dose 50 mg/kg
Outline: (§4)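 Adult male Sprague-Dawley albino rats (100-150 g) dosed orally with compound suspended in 0.5% methylcellulose (0.04 mL per 10 g). Maximal electroshock challenge at the stated time. Protection is scored in 25% steps as the fraction of animals protected, with neurotoxicity recorded in parallel.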

[17] = system: Rattus norvegicus; assay: Anticonvulsant activity in albino Sprague-Dawley rat assessed as protection against maximal electroshock-induced seizures at 50 mg/kg, po after 15 mins; assay type: functional; outline: as §4
[18] = system: Rattus norvegicus; assay: Anticonvulsant activity in albino Sprague-Dawley rat assessed as protection against maximal electroshock-induced seizures at 50 mg/kg, po after 30 mins; assay type: functional; outline: as §4
[19] = system: Rattus norvegicus; assay: Anticonvulsant activity in albino Sprague-Dawley rat assessed as protection against maximal electroshock-induced seizures at 50 mg/kg, po after 1 hr; assay type: functional; outline: as §4
[20] = system: Rattus norvegicus; assay: Anticonvulsant activity in albino Sprague-Dawley rat assessed as protection against maximal electroshock-induced seizures at 50 mg/kg, po after 2 hrs; assay type: functional; outline: as §4
[21] = system: Rattus norvegicus; assay: Neurotoxicity in albino Sprague-Dawley rat at 50 mg/kg, po; assay type: toxicity, organism-based; design: dose 50 mg/kg, route oral; details: in vivo
Outline: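 Neurotoxicity was scored in male Sprague-Dawley albino rats (100-150 g) dosed orally with a suspension in 0.5% methylcellulose. The read-out was the fraction of animals showing neurotoxicity (minimal motor impairment).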

[22] = system: Rattus norvegicus; assay: Anticonvulsant activity in albino Sprague-Dawley rat assessed as protection against scMet-induced seizures at 50 mg/kg, po after 15 mins; assay type: functional
Outline: (§5)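 Male Sprague-Dawley albino rats (100-150 g) were given the compound orally as a suspension in 0.5% methylcellulose. Seizures were induced by subcutaneous pentylenetetrazol, dissolved in 0.9% saline as a 2.82% solution. The read-out was animals protected over animals tested.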

[23] = system: Rattus norvegicus; assay: Anticonvulsant activity in albino Sprague-Dawley rat assessed as protection against scMet-induced seizures at 50 mg/kg, po after 30 mins; assay type: functional; outline: as §5
[24] = system: Rattus norvegicus; assay: Anticonvulsant activity in albino Sprague-Dawley rat assessed as protection against scMet-induced seizures at 50 mg/kg, po after 1 hr; assay type: functional; outline: as §5
[25] = system: Rattus norvegicus; assay: Anticonvulsant activity in albino Sprague-Dawley rat assessed as protection against scMet-induced seizures at 50 mg/kg, po after 2 hrs; assay type: functional; outline: as §5
[26] = system: Rattus norvegicus; assay: Anticonvulsant activity in albino Sprague-Dawley rat assessed as protection against scMet-induced seizures at 50 mg/kg, po after 4 hrs; assay type: functional; outline: as §5
[27] = system: Mus musculus; assay: Anticonvulsant activity in CF1 albino mouse assessed as protection against maximal electroshock-induced seizures at 30 mg/kg, ip after 0.5 hrs; assay type: functional, organism-based; design: dose 30 mg/kg; outline: as §1
[28] = system: Mus musculus; assay: Anticonvulsant activity in CF1 albino mouse assessed as protection against maximal electroshock-induced seizures at 100 mg/kg, ip after 0.5 hrs; assay type: functional, organism-based; design: dose 100 mg/kg; outline: as §1
[29] = system: Mus musculus; assay: Anticonvulsant activity in CF1 albino mouse assessed as protection against maximal electroshock-induced seizures at 300 mg/kg, ip after 0.5 hrs; assay type: functional, organism-based; design: dose 300 mg/kg; outline: as §1
[30] = organism: Rattus norvegicus; assay: Protective index, ratio of TD50 for albino Sprague-Dawley rat to ED50 for maximal electroshock-induced albino Sprague-Dawley rat seizure model; assay type: functional
Outline: (§6)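 Protective index is the rat TD50 (minimal motor impairment) divided by the ED50 in the MES or sc pentylenetetrazol test. Male Sprague-Dawley rats were dosed orally in 0.5% methylcellulose, and both values came from probit analysis.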

[31] = organism: Rattus norvegicus; assay: Protective index, ratio of TD50 for albino Sprague-Dawley rat to ED50 for scMet-induced albino Sprague-Dawley rat seizure model; assay type: functional; outline: as §6

CC1(C)C(C)(C)C1(C)C(N)=O
25%: Activity [24] | Activity [25]
inactive: Activity [1] Non-toxic | Activity [2] Non-toxic | Activity [3] Non-toxic | Activity [4] Non-toxic | Activity [5] Non-toxic | Activity [7] Non-toxic | Activity [8] Non-toxic | Activity [9] Non-toxic | Activity [16] | Activity [17] | Activity [18] | Activity [19] | Activity [20] | Activity [22] | Activity [23] | Activity [26] | Activity [27] Non-toxic | Activity [28] Non-toxic
active: Activity [6] Toxic | Activity [29] Toxic
Non-toxic: Activity [10] | Activity [11] | Activity [13] | Activity [14] | Activity [15]
Not Active: Activity [21]
Toxic: Activity [12]

CC1(C)C(C(=O)NC(N)=O)C1(C)C [2,2,3,3-TETRAMETHYLCYCLOPROPANECARBONYLUREA]
18.5: PI [30]
5.9: PI [31]

CC1(C)C(C)(C)C1(C)C(=O)O
Non-toxic: Activity [10] | Activity [11] | Activity [13] | Activity [14] | Activity [15]
inactive: Activity [1] Non-toxic | Activity [2] Non-toxic | Activity [3] Non-toxic | Activity [4] Non-toxic | Activity [5] Non-toxic | Activity [6] Non-toxic | Activity [7] Non-toxic | Activity [8] Non-toxic | Activity [9] Non-toxic | Activity [16] | Activity [17] | Activity [18] | Activity [19] | Activity [20] | Activity [22] | Activity [23] | Activity [24] | Activity [25] | Activity [27] Non-toxic | Activity [28] Non-toxic
active: Activity [29] Toxic
25%: Activity [26]
Not Active: Activity [21]
